We go through 38 compounds from ChEMBL document CHEMBL1136835, “CB2 selective sulfamoyl benzamides: optimization of the amide functionality” (Bioorg Med Chem Lett, 2009).

What is called Ki is the equilibrium dissociation constant of an inhibitor or competing ligand from its target. Read a high Ki as a looser hold on the target. One may read the EC50 as the midpoint of the concentration-response curve.

The structures appear in SMILES notation. Bounds are passed on as bounds.

In series [1] the target is T1, Cannabinoid receptor 1 (Homo sapiens, UniProt P21554). The series can be described thus: Displacement of [3H]CP-55940 from human cloned CB1 receptor by scintillation spectrometry. In short, it runs like this: (§1)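 Cloned human CB1 or CB2 receptor membranes incubated with 0.2–0.6 nM [3H]CP55940 in 50 mM Tris–HCl pH 7.0 with 5.0 mM MgCl2, 1.0 mM EGTA and 1.0 mg/ml fatty-acid-free BSA. CB2 ran 60 min at room temperature and CB1 120 min at 30 °C. Samples filtered through PEI/BSA-soaked GF/C filters and rinsed six times with cold buffer. Counted by scintillation, with nonspecific binding defined by WIN55212-2. Ki is the geometric mean of at least three determinations.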
T1 sequence (P21554 whole entry): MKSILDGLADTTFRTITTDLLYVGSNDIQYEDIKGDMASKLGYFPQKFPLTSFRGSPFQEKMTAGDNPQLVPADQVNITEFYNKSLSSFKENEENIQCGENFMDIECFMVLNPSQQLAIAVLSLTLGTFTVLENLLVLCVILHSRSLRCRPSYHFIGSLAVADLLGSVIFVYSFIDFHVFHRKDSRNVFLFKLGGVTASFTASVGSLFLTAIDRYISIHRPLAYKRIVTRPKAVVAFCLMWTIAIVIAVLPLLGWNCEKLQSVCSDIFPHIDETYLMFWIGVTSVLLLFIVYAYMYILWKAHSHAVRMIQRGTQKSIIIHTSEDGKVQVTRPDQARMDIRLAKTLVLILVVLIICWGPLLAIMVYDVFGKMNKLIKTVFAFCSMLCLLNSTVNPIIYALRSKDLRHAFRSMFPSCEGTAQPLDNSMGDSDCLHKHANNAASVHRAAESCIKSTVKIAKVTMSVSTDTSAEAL

For series [2], the target named is T2, Cannabinoid receptor 2 (Homo sapiens, UniProt P34972). Nature of the series: Displacement of [3H]CP-55940 from human cloned CB2 receptor by scintillation spectrometry. In outline: as §1
T2 sequence (P34972 whole entry): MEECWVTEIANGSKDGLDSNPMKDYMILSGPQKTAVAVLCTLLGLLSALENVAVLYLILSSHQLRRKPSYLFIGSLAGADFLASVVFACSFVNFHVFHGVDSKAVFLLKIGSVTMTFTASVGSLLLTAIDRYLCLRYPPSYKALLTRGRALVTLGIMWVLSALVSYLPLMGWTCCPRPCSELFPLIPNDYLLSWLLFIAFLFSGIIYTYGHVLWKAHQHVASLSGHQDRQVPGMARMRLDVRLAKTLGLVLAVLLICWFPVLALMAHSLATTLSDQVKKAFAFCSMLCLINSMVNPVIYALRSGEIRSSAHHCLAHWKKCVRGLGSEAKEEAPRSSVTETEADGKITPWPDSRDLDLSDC
Series [3] is filed under the species Homo sapiens. Nature of the series: Ratio of Ki for human cloned CB1 receptor to Ki for human cloned CB2 receptor. In outline: as §1
For series [4], the target named is T2, Cannabinoid receptor 2. Nature of the series: Agonist activity at human cloned CB2 receptor assessed as stimulation of [35S]GTPgammaS binding. (Binding of GTPγS marks nucleotide exchange on a G protein.)
Series [5] deals with Rattus norvegicus. Nature of the series: Antiallodynic activity in rat hind paw incisional model assessed as mechanical paw-withdrawal threshold at 30 mg/kg, ip after 30 mins relative to control. Format: functional. The conditions noted are these: route intraperitoneal. In outline:
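Rat hindpaw incision model. Mechanical paw-withdrawal threshold measured on the left hindpaw, 30 min after ip dosing at 30 mg/kg. N = 8 per group. Compared with the vehicle-treated group.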

Series [6] concerns Rattus norvegicus. Nature of the series: Antiallodynic activity in rat hind paw incisional model assessed as mechanical paw-withdrawal threshold at 300 mg/kg, po after 120 mins in presence of aminobenzotriazole relative to aminobenzotriazole-treated control. Format: functional. In short, it runs like this: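 Rat hindpaw incision model. Rats pretreated with the P450 suicide inhibitor aminobenzotriazole, then dosed 300 mg/kg po 120 min before testing. Left hindpaw mechanical withdrawal threshold read, N = 8 per group. One-way ANOVA with protected t-test against ABT-vehicle incised animals.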

The nature of series [7]: Metabolic stability in human liver microsomes after 30 mins. Type of series: ADME, Microsome. The conditions noted are these: read-out: Stability.
Series [8] can be described thus: Metabolic stability in rat liver microsomes after 30 mins. The conditions noted are these: read-out: Stability. Type of series: ADME, Microsome. (In general: Liver microsomes are a subcellular fraction often used to study metabolism.)
Series [9] addresses T1, Cannabinoid receptor 1. Nature of the series: Displacement of [3H]CP-55940 from human cloned CB1 receptor at 10 uM by scintillation spectrometry.

On to `Cc1ccc(-c2n[nH]c(CC3CCCCC3)n2)cc1S(=O)(=O)N1CCOCC1`, for which the figures for the Ki in series [1] and in series [2] were 310 nM and 27 nM, respectively. Further, in series [3], the Ratio Ki came out at 11. In addition, the EC50 in series [4] worked out at 57 nM.
`Cc1ccc(NC(=O)C2C(C)(C)C2(C)C)cc1S(=O)(=O)N1CCOCC1`: the figures for the inhibition constant Ki in [1] and in [2] were 3400 nM and 23 nM, respectively. Besides, the Ratio Ki in series [3] is 150. Further, the concentration for a half-maximal effect (EC50) in series [4] was found to be 11 nM. Besides, the Activity in series [5] was found to be 183%; in series [6] it was 262%. Besides, the remaining at 0.5 h stood at 1% in series [7] and 2% in [8].
Turning to `Cc1ccc(C(=O)N[C@@H]2C(C)(C)[C@@H]3CC[C@@]2(C)C3)cc1S(=O)(=O)N1CCOCC1`, the Ki in series [1] was found to be 130 nM; in series [2] it was 3.9 nM. The Ratio Ki in series [3] was 31. For the same compound, the EC50 in [4] is 4.6 nM.
`Cc1ccc(-c2c[nH]c(C(C)(C)C)n2)cc1S(=O)(=O)N1CCOCC1`: the results for the inhibitory constant (Ki) in [1] and in series [2] were 770 nM and 81 nM, respectively. Also, the EC50 in [4] worked out at 130 nM.
In turn, `Cc1ccc(NC(=O)c2ccc(Cl)cc2)cc1S(=O)(=O)N1CCOCC1` registered a Ki in series [2] of 2900 nM. This compound displayed an Activity in series [9] of 25%.
With `Cc1ccc(NC(=O)[C@@H]2C(C)(C)[C@@H]3CC[C@@]2(C)C3)cc1S(=O)(=O)N1CCOCC1`, the Ki in series [1] is 640 nM; in [2], 1.7 nM. In addition, in series [3], the Ratio Ki amounted to 380. In addition, in series [4], the 50% effective concentration (EC50) came out at 9.6 nM.
For `Cc1ccc(NC(=O)c2cccc(Cl)c2)cc1S(=O)(=O)N1CCOCC1`, in that order: 270 nM, 120 nM, 2.3 and 220 nM.
For `Cc1ccc(-c2nc(CC3CCCCC3)cs2)cc1S(=O)(=O)N1CCOCC1`, in that order: 390 nM, 23 nM, 17 and 120 nM.
The matching figures for `Cc1ccc(NC(=O)C(C(C)(C)C)C(C)(C)C)cc1S(=O)(=O)N1CCOCC1`: 1200 nM, 11 nM, 110 and 31 nM.
For `Cc1ccc(-c2nnn(CC(C)(C)C)n2)cc1S(=O)(=O)N1CCOCC1`, the Ki is 130 nM in series [1] and 17 nM in [2]. Also, the Ratio Ki in series [3] worked out at 7.6. Besides, the EC50 in series [4] came out at 49 nM.
In the case of `Cc1ccc(NC(=O)C2CCCCC2(C)C)cc1S(=O)(=O)N1CCOCC1` (stereo unspecified), the inhibition constant (Ki) in series [1] stood at 790 nM; in series [2], 11 nM. The Ratio Ki in series [3] was 72. In [4], the EC50 came out at 8400 nM.
As to `Cc1ccc(-c2nc(C(C)(C)C)cs2)cc1S(=O)(=O)N1CCOCC1`, the values for the Ki in series [1] and in series [2] were 260 nM and 5.7 nM, respectively. Besides, in [3], the Ratio Ki worked out at 47. Also, in [4], the EC50 came to 21 nM.
The matching figures for `Cc1ccc(-c2n[nH]c(C(C)(C)C)n2)cc1S(=O)(=O)N1CCOCC1`: 530 nM, 100 nM, 5.3 and 130 nM.
With `Cc1ccc(C(=O)NC(C(C)(C)C)C(C)(C)C)cc1S(=O)(=O)N1CCOCC1`, in series [3], the Ratio Ki was found to be 9.
For `Cc1ccc(-c2nnn[nH]2)cc1S(=O)(=O)N1CCOCC1`, the Ki in series [1] and in series [2] was more than 5000 nM each time.
As to `Cc1ccc(-c2cnc(C(C)(C)C)[nH]2)cc1S(=O)(=O)N1CCOCC1`, the Ratio Ki in series [3] was 9.4.
Regarding `Cc1ccc(-c2n[nH]c(CC(C)(C)C)n2)cc1S(=O)(=O)N1CCOCC1`, the figures for the Ki in series [1] and in [2] were 140 nM and 85 nM, respectively. In series [3], the Ratio Ki came to 1.6. Further, in series [4], the EC50 turned out to be 64 nM.
With `Cc1ccc(NC(=O)[C@H]2C[C@@]3(C)CC[C@]2(C)O3)cc1S(=O)(=O)N1CCOCC1`, the Ki in series [2] was found to be 2000 nM. In addition, the Activity in [9] amounted to 44%.
As for `Cc1ccc(-c2noc(C(C)(C)C)n2)cc1S(=O)(=O)N1CCOCC1`, the figures for the inhibitory constant (Ki) in [1] and in series [2] were 510 nM and 75 nM, respectively. Besides, in series [3], the Ratio Ki is 6.8. Further, in [4], the EC50 came to 77 nM.
`Cc1ccc(NC(=O)[C@@H]2C[C@@]3(C)CC[C@]2(C)O3)cc1S(=O)(=O)N1CCOCC1`: the Ki in [1] came to 2900 nM; in series [2], 660 nM. For the same compound, the Ratio Ki in [3] was 4.4.
As for `Cc1ccc(-c2cc(CC(C)(C)C)[nH]n2)cc1S(=O)(=O)N1CCOCC1`, the Ki in series [1] worked out at 750 nM; in [2], 75 nM. For the same compound, in series [3], the Ratio Ki was 10. In addition, the half-maximal effective concentration (EC50) in series [4] came out at 120 nM.
In the case of `Cc1ccc(-c2nc(CC(C)(C)C)c[nH]2)cc1S(=O)(=O)N1CCOCC1`, the Ki is 1100 nM in series [1] and 36 nM in [2]. In addition, in series [3], the Ratio Ki was determined as 31. Besides, in series [4], the concentration for a half-maximal effect (EC50) worked out at 47 nM.
Compound `Cc1ccc(NC(=O)C(C)(C)C)cc1S(=O)(=O)N1CCOCC1` showed a Ki in series [2] of 540 nM. The compound also showed an Activity in series [9] of 4.7%.
For `O=C(NCc1ccccc1)c1ccc(Br)c(S(=O)(=O)N2CCOCC2)c1`, the figures for the Ki in [1] and in [2] were more than 1000 nM and 800 nM, respectively.
For `Cc1ccc(NC(=O)C(C)(C(F)(F)F)C(F)(F)F)cc1S(=O)(=O)N1CCOCC1`, the Ki in [1] turned out to be 470 nM; in [2], 23 nM. For the same compound, the Ratio Ki in series [3] was 20. For the same compound, in [4], the EC50 is 29 nM.
The matching figures for `Cc1ccc(C(=O)N[C@H]2C(C)(C)[C@@H]3CC[C@@]2(C)C3)cc1S(=O)(=O)N1CCOCC1`: 540 nM, 48 nM, 11 and 25 nM.
The matching figures for `Cc1ccc(NC(=O)c2ccccc2Cl)cc1S(=O)(=O)N1CCOCC1`: 1100 nM, 170 nM, 6.5 and 390 nM.
Take `Cc1ccc(-c2noc(CC3CCCCC3)n2)cc1S(=O)(=O)N1CCOCC1`: the figures for the inhibition constant Ki in series [1] and in [2] were 740 nM and 130 nM, respectively. Moreover, in [3], the Ratio Ki was found to be 5.9. Also, in [4], the EC50 was 110 nM.
The matching figures for `Cc1ccc(-c2noc(CC(C)(C)C)n2)cc1S(=O)(=O)N1CCOCC1`: 270 nM, 59 nM, 4.5 and 70 nM.
As for `Cc1ccc(NC(=O)C2CCCCC2)cc1S(=O)(=O)N1CCOCC1`, the results for the Ki in series [1] and in [2] were 1900 nM and 120 nM, respectively. In addition, the Ratio Ki in [3] amounted to 16.
`Cc1ccc(NC(=O)[C@H]2C(C)(C)[C@@H]3CC[C@@]2(C)C3)cc1S(=O)(=O)N1CCOCC1`: the Ki in series [1] amounted to 1200 nM; in [2], 9.4 nM. Also, the Ratio Ki in [3] was 130. The EC50 in [4] came to 49 nM.
The matching figures for `Cc1ccc(NC(=O)C2CCCCC2C)cc1S(=O)(=O)N1CCOCC1` (stereo unspecified): 1800 nM, 14 nM, 130 and 42 nM.
Take `Cc1ccc(-c2cc(C(C)(C)C)[nH]n2)cc1S(=O)(=O)N1CCOCC1`: the Ki in series [1] turned out to be 6990 nM; in [2] it was 160 nM. The EC50 in [4] was determined as 130 nM.
Consider `Cc1ccc(-c2nc(CC(C)(C)C)cs2)cc1S(=O)(=O)N1CCOCC1`, for which the inhibitory constant (Ki) in series [1] is 200 nM; in series [2], 5.2 nM. For the same compound, the Ratio Ki in [3] was 38. For the same compound, the half-maximal effective concentration (EC50) in [4] amounted to 23 nM.
For `Cc1ccc(-c2nnn(CC3CCCCC3)n2)cc1S(=O)(=O)N1CCOCC1`, in that order: 560 nM, 82 nM, 6.9 and 78 nM.
Consider `Cc1ccc(-c2cc(CC3CCCCC3)[nH]n2)cc1S(=O)(=O)N1CCOCC1`, for which the inhibitory constant (Ki) in [1] is 1400 nM; in series [2], 87 nM. In [3], the Ratio Ki is 16. Also, the EC50 in series [4] came out at 190 nM.
Take `Cc1ccc(-c2nc(C(C)(C)C)c[nH]2)cc1S(=O)(=O)N1CCOCC1`: the results for the inhibition constant Ki in [1] and in series [2] were 1100 nM and 23 nM, respectively. In addition, the Ratio Ki in [3] turned out to be 48. In series [4], the EC50 was 58 nM.
For `Cc1ccc(NC(=O)C2(C)CCCCC2)cc1S(=O)(=O)N1CCOCC1`, in that order: 1200 nM, 35 nM, 34 and 33 nM.
